Data set [1] concerns the target T1, NAD-dependent protein deacylase sirtuin-6 (Homo sapiens, UniProt Q8N6T7). The experiment in a line: Inhibition of SIRT6 (unknown origin) using Ac-RYQK(Ac)-AMC as substrate by Fluor de Lys assay.
Data set [2] addresses T1, NAD-dependent protein deacylase sirtuin-6. Put plainly: Binding affinity to SIRT6 (unknown origin) assessed as change in melting temperature at 40 uM by differential scanning fluorimetry. (In general: DSF heats the sample and reads unfolding from a dye or from intrinsic fluorescence.)
Data set [3] in a line: Toxicity in mouse model of type-2 diabetes mellitus assessed as effect on body weight at 7.5 to 30 mg/kg, ip. As to conditions: in vivo. The class given is organism-based. The method, boiled down:
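High-fat-diet-fed mice served as the type 2 diabetes model. Compound was given by intraperitoneal injection, and blood glucose and body weight were followed over time.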

The target in data set [4] is T2, NAD-dependent protein deacetylase sirtuin-2 (Homo sapiens, UniProt Q8IXJ6).
T2 sequence (Q8IXJ6 whole entry): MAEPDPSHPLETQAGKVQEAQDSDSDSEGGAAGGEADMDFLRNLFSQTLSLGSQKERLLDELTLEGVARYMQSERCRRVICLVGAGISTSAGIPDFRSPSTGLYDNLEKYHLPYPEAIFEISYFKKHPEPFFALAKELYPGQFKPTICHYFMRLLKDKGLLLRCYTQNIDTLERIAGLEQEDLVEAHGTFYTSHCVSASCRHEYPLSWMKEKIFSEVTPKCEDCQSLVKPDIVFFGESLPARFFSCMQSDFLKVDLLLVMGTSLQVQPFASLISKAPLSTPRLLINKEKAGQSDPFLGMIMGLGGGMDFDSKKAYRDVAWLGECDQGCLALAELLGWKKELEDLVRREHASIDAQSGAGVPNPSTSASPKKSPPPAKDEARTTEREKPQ
The experiment in a line: Inhibition of SIRT2 (unknown origin). In a few lines:
(§1)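 Each deacetylase was run in a Fluor de Lys (FDL) fluorogenic deacetylation assay as a selectivity screen, with compound tested at concentrations up to 200 μM. IC50 was estimated from the dose-response.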

In data set [5] the target is T3, NAD-dependent protein deacetylase sirtuin-3, mitochondrial (Homo sapiens, UniProt Q9NTG7).
T3 sequence (Q9NTG7 whole entry): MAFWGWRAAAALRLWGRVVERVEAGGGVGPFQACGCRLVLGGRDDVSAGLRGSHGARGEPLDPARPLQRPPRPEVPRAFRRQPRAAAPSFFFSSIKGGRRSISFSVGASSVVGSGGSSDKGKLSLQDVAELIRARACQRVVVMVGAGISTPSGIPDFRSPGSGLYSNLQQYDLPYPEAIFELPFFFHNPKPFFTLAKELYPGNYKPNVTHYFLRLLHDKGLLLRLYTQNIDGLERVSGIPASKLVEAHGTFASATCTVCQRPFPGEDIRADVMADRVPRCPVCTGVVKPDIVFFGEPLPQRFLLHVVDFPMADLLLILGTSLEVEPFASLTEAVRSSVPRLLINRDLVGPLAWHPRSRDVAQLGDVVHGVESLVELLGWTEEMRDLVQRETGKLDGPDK
The experiment in a line: Inhibition of SIRT3 (unknown origin). In a few lines:
as §1

Data set [6] has as its target Histone deacetylase 1 (Homo sapiens, UniProt Q13547). Put plainly: Inhibition of HDAC1 (unknown origin). The method, boiled down:
as §1

Data set [7] has as its target Histone deacetylase 3 (Homo sapiens, UniProt O15379). Put plainly: Inhibition of HDAC3 (unknown origin). In a few lines: as §1
The target in data set [8] is Histone deacetylase 5 (Homo sapiens, UniProt Q9UQL6). Put plainly: Inhibition of HDAC5 (unknown origin). The method, boiled down: as §1
Sequence of Histone deacetylase 5 (Q9UQL6 whole entry): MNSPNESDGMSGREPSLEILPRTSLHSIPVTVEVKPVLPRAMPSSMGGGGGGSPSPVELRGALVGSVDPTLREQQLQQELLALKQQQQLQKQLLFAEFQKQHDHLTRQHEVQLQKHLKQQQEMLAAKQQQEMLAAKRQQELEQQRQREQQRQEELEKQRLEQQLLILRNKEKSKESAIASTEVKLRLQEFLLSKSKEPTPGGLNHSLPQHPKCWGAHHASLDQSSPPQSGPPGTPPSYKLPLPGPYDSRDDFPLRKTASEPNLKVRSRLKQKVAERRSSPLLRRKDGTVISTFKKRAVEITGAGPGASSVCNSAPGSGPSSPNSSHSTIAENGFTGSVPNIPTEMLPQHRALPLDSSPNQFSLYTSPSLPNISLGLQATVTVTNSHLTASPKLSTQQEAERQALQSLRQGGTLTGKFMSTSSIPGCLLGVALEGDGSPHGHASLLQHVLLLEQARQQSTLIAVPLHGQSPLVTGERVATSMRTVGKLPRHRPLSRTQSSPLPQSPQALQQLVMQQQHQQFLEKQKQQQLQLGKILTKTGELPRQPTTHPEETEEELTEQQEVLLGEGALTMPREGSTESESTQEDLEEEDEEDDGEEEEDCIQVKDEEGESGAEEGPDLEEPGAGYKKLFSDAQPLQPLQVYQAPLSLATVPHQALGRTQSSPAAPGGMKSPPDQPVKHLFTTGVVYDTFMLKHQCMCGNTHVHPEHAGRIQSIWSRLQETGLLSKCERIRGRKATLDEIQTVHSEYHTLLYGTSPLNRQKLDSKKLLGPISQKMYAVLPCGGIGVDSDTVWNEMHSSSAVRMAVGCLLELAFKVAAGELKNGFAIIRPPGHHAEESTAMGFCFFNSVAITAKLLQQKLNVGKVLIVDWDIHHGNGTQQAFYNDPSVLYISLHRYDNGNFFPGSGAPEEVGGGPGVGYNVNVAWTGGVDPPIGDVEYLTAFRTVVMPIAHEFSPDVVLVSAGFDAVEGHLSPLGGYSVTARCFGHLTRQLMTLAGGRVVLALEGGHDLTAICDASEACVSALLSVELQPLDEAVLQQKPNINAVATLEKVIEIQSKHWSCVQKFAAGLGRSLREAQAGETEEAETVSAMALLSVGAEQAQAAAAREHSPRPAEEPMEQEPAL
The target of data set [9] is T4, Histone deacetylase 8 (Homo sapiens, UniProt Q9BY41).
T4 sequence (Q9BY41 whole entry): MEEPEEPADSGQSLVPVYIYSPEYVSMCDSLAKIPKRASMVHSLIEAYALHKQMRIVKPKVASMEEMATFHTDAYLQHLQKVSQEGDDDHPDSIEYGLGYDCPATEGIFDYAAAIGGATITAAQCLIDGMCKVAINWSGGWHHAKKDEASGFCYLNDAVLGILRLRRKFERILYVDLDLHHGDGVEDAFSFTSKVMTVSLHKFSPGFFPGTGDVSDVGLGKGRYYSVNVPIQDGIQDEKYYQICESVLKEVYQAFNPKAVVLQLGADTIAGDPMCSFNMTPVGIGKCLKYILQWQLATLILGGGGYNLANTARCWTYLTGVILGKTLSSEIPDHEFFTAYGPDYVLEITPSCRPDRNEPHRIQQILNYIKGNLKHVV
The experiment in a line: Inhibition of HDAC8 (unknown origin). In a few lines: as §1

Data set [10] deals with Histone deacetylase 9 (Homo sapiens, UniProt Q9UKV0). The experiment in a line: Inhibition of HDAC9 (unknown origin). In a few lines:
as §1

In data set [11] the target is T5, Polyamine deacetylase HDAC10 (Homo sapiens, UniProt Q969S8).
T5 sequence (Q969S8 whole entry): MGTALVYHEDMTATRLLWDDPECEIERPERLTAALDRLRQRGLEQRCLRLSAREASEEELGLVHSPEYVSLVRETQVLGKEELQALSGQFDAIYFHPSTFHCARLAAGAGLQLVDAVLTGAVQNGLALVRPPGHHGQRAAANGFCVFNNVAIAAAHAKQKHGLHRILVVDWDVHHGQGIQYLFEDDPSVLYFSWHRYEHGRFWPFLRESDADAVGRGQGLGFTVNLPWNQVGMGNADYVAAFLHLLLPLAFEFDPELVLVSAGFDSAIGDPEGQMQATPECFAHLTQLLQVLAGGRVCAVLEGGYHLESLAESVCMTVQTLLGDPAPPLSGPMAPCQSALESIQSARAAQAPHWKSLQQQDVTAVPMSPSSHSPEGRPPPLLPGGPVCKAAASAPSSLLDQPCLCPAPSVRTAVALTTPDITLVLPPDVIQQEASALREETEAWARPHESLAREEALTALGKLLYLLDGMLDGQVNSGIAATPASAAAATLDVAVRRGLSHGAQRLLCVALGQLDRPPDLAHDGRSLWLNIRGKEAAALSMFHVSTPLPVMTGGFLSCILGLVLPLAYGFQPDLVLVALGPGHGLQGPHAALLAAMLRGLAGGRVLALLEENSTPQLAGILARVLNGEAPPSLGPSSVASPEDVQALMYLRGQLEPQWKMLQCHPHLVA
Put plainly: Inhibition of HDAC10 (unknown origin). The method, boiled down:
as §1

Data set [12] deals with T6, Histone deacetylase 11 (Homo sapiens, UniProt Q96DB2).
T6 sequence (Q96DB2 whole entry): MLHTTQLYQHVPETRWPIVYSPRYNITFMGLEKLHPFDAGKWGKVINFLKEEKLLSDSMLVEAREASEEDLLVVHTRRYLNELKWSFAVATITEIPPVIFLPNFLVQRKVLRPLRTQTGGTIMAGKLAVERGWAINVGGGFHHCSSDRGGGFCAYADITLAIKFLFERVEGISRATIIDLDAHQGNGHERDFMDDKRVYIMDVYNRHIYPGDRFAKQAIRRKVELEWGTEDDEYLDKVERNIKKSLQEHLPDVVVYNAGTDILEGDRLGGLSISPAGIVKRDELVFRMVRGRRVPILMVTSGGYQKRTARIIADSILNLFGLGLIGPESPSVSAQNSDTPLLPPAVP
Put plainly: Inhibition of HDAC11 (unknown origin). In a few lines:
as §1

Data set [13] has as its target T1, NAD-dependent protein deacylase sirtuin-6. Put plainly: Inhibition of SIRT6 in human BxPC3 cells assessed as increase in H3K9Ac expression measured after 48 hrs by Western blot analysis. The class given is cell-based. The conditions noted are these: BXPC-3. The method, boiled down:
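BxPC-3 cells were exposed to 0.78, 1.56, 3.13, 6.25, 12.5 and 25 μM compound for 48 h. Histone H3K9ac and H3K18ac levels were then assessed by western blot, with β-actin as the loading control. Acetylation increase is read as cellular SIRT6 deacetylase inhibition.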
For orientation: In western blotting, separated proteins are transferred to a membrane and probed.

Bounds are passed on as bounds.

T1 sequence (Q8N6T7 whole entry): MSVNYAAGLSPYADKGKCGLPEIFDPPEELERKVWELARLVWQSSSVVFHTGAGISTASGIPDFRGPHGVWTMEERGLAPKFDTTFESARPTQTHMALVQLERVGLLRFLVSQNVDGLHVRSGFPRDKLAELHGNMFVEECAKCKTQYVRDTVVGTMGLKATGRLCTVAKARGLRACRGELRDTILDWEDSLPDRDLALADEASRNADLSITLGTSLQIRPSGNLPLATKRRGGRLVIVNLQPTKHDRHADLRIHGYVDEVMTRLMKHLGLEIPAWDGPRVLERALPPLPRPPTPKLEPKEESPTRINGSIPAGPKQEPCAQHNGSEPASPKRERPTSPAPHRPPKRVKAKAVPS
Sequence of Histone deacetylase 9 (Q9UKV0 whole entry): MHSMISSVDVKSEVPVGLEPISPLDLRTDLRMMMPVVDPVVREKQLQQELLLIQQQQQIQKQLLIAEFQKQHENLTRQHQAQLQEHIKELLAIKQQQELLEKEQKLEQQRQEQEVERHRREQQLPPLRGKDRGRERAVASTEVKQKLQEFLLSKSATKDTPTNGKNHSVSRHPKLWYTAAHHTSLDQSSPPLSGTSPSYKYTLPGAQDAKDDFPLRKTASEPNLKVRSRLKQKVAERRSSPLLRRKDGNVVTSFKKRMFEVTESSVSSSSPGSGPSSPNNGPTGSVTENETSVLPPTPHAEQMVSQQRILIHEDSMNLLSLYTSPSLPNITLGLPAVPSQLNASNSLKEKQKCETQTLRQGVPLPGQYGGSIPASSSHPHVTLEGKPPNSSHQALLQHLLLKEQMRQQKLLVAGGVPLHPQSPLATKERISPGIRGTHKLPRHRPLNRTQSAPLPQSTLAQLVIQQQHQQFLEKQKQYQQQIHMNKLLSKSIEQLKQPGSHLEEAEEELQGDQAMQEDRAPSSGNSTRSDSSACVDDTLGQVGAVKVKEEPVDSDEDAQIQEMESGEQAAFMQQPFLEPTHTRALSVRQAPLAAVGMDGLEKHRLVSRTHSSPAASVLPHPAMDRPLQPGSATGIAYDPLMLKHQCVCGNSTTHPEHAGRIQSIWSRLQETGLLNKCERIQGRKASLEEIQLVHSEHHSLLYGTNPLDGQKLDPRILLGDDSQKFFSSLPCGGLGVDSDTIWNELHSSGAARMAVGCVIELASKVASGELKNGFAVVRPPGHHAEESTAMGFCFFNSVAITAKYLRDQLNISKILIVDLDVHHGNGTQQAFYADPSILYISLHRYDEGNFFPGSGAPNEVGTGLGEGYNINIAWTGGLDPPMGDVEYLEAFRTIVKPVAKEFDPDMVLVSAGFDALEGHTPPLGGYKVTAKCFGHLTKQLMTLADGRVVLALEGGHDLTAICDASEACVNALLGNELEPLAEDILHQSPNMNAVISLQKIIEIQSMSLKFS
Sequence of Histone deacetylase 3 (O15379 whole entry): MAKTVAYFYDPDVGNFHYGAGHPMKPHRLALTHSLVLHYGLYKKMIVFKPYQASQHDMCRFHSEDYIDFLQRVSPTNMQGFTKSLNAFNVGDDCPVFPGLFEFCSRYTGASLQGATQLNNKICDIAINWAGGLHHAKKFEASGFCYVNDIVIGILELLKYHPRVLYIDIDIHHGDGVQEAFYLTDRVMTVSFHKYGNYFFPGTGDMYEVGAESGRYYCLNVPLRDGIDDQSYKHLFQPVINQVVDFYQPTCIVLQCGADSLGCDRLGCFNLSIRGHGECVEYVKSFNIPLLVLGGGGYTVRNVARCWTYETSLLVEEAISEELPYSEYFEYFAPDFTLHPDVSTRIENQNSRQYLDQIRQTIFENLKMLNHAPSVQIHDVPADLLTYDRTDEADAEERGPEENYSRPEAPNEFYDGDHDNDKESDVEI
Sequence of Histone deacetylase 1 (Q13547 whole entry): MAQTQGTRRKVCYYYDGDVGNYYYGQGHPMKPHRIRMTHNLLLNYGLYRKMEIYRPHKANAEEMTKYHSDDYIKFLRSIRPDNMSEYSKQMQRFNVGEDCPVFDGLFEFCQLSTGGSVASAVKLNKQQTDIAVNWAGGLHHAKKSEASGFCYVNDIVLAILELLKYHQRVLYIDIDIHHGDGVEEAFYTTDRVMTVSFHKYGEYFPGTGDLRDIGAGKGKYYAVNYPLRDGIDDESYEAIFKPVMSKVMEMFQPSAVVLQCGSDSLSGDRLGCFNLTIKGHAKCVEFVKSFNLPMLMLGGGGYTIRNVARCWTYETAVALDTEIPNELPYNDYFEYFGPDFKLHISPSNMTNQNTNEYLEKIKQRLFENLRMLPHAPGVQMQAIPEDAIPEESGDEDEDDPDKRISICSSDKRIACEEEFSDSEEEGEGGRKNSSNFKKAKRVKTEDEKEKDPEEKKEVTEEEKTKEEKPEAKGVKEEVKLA

Take `CN1CCN(c2ccc([N+](=O)[O-])c(N)c2)CC1`: the IC50 was 4.93 µM in data set [1]; > 200 µM in data set [4]; > 200 µM in [5]; > 200 µM in data set [6]; > 200 µM in [7]; > 200 µM in data set [8]. For the same compound, the IC50 in [9], in data set [10], in [11] and in [12] was > 200 µM in each case. In data set [2], the ΔTm amounted to 1.88 °C. Besides, the Activity entry in data set [3] was “Non-Toxic”. Besides, the inhibition entry in data set [13] was “Dose-dependent effect”.

What is called IC50 is the concentration at which inhibition is half-maximal. Read a low IC50 as greater potency. Usually ΔTm stands for the change in melting temperature against a reference sample.
